Reference: ChEMBL document CHEMBL5247630, “Rational design of the zonulin inhibitor AT1001 derivatives as potential anti SARS-CoV-2” (Eur J Med Chem, 2022)
Non-standard residues stand in square brackets, D forms with d. Residues, ends and D or L forms follow the SMILES beside them. *: point of attachment. Hyp = O=C(O)[C@@H]1C[C@@H](O)CN1; Tic = O=C(O)[C@@H]1Cc2ccccc2CN1; Octanoyl = CCCCCCCC(=O)*; tBu = CC(C)(C)*

What was measured:
[1] = system: Human alphaherpesvirus 3; assay: Antiviral activity against thymidine kinase positive VZV OKA infected in HELF cells assessed as reduction in viral replication; assay type: functional, organism-based; conditions: Human alphaherpesvirus 3, OKA
[2] = system: Human alphaherpesvirus 3; assay: Antiviral activity against thymidine kinase deficient VZV 07-1 infected in HELF cells assessed as reduction in viral replication; assay type: functional, organism-based; conditions: Human alphaherpesvirus 3, 07-1, HELF
[3] = Cytotoxicity against HELF cells assessed as change in cell morphology; assay type: toxicity, cell-based; conditions: human
[4] = system: SARS-CoV-2; assay: Antiviral activity against SARS-CoV-2 UC-1074 infected in African green monkey Vero cells assessed as reduction in virus-induced cytopathic effect incubated for 5 days by microscopic analysis; assay type: functional, organism-based; conditions: Severe acute respiratory syndrome coronavirus 2, UC-1074, Vero, 120 h
[5] = system: SARS-CoV-2; assay: Antiviral activity against SARS-CoV-2 RG2674 infected in African green monkey Vero cells assessed as reduction in virus-induced cytopathic effect incubated for 5 days by microscopic analysis; assay type: functional, organism-based; conditions: Severe acute respiratory syndrome coronavirus 2, RG2674, Vero, 120 h
[6] = system: SARS-CoV-2; assay: Antiviral activity against SARS-CoV-2 NVDBB-2220 infected in African green monkey Vero cells assessed as reduction in virus-induced cytopathic effect incubated for 5 days by microscopic analysis; assay type: functional, organism-based; conditions: Severe acute respiratory syndrome coronavirus 2, NVDBB-2220, Vero, 120 h
[7] = Cytotoxicity against African green monkey Vero cells assessed as change in cell morphology by microscopic analysis; assay type: toxicity, cell-based; conditions: chlorocebus sabaeus
Procedure, shortened: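 Vero CCL81 cells were run in parallel with the antiviral assay in DMEM 2% FCS for 5 days at 37 °C. The value is the minimum concentration causing a microscopically detectable change in cell morphology.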

[8] = system: Vero; assay: Cytotoxicity against African green monkey Vero cells assessed as reduction in cell growth by Coulter counter analysis; assay type: toxicity, cell-based; conditions: chlorocebus sabaeus
Procedure, shortened: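 Mock-infected Vero CCL81 cultures were treated with the compound dilution series in DMEM 2% FCS for 5 days at 37 °C.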

[9] = biological target: T1, Replicase polyprotein 1ab (Severe acute respiratory syndrome coronavirus 2, UniProt P0DTD1); assay: Inhibition of C-terminal His6-tagged recombinant SARS-CoV-2 MPro transfected in Escherichia coli BL21 (DE3) using Dabcyl-KTSAVLQSGFRKM-E(Edans)-NH2 as substrate preincubated for 15 mins followed by substrate addition measured after 30 mins by FRET assay
Procedure, shortened: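 Recombinant Mpro (20 nM final) was preincubated 15 min at room temperature with compound.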

[10] = biological target: T1, Replicase polyprotein 1ab; assay: Binding affinity to C-terminal His6-tagged recombinant SARS-CoV-2 MPro transfected in Escherichia coli BL21 (DE3) assessed as dissociation constant by Cheng-Prusoff equation analysis
[11] = Cmax in C57BL6 mouse at 1.25 mg/kg, INH; assay type: ADME, organism-based; design: dose 1.25 mg/kg, route inh; conditions: in vivo, inhaled_or_intranasal
Procedure, shortened: (§1)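 Male C57BL6 mice, 6–8 weeks, 3 per group, single intranasal dose (0.5 mg/kg at 1.0 mg/mL; 1.25 mg/kg at 2.5 mg/mL) or oral dose (10 mg/kg at 1.0 mg/mL; 25 mg/kg at 2.5 mg/mL). Blood collected at 0.25, 1, 2, 4, 8 and 24 h. Cmax, Tmax and AUCt/dose were taken from plasma concentrations, given with SD.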

[12] = AUCt/dose in C57BL6 mouse at 0.5 mg/kg, INH measured for 0.25 to 24 hrs; assay type: ADME, organism-based; conditions: in vivo, inhaled_or_intranasal, time 0.25-24 hrs; procedure, shortened: as §1
[13] = Selectivity index, ratio of EC50 for antiviral activity against SARS-CoV-2 RG2674 infected in African green monkey Vero cells to EC50 for antiviral activity against SARS-CoV-2 UC-1074 infected in African green monkey Vero cells; assay type: toxicity
[14] = biological target: T1, Replicase polyprotein 1ab; assay: Binding affinity to C-terminal His6-tagged recombinant SARS-CoV-2 MPro expressed in Escherichia coli BL21 (DE3) assessed as dissociation constant by ITC assay
Procedure, shortened: (§2)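 E. coli BL21(DE3) Mpro, made untagged by 3C cleavage and SEC, was dialysed into 25 mM Tris-HCl pH 7.6, 20 mM NaCl, 1 mM TCEP. 20–25 µM protein in the cell was titrated with 160–250 µM compound at 28 °C, 0.5% DMSO on both sides, 2.5 µL injections every 180 s. One-site fit with stoichiometry fixed at 1 gave ΔH, ΔS and KD.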

[15] = biological target: Replicase polyprotein 1ab (Severe acute respiratory syndrome coronavirus 2) (UniProt P0DTD1); assay: Binding affinity to C-terminal His6-tagged recombinant SARS-CoV-2 MPro expressed in Escherichia coli BL21 (DE3) assessed as change in gibbs free energy by ITC assay
[16] = biological target: Replicase polyprotein 1ab (Severe acute respiratory syndrome coronavirus 2) (UniProt P0DTD1); assay: Binding affinity to C-terminal His6-tagged recombinant SARS-CoV-2 MPro expressed in Escherichia coli BL21 (DE3) assessed as change in enthalpy by ITC assay; procedure, shortened: as §2
[17] = biological target: Replicase polyprotein 1ab (Severe acute respiratory syndrome coronavirus 2) (UniProt P0DTD1); assay: Binding affinity to C-terminal His6-tagged recombinant SARS-CoV-2 MPro expressed in Escherichia coli BL21 (DE3) assessed as change in entropy by ITC assay; procedure, shortened: as §2
[18] = system: Human betaherpesvirus 5; assay: Antiviral activity against HCMV AD-169 infected in HELF cells assessed as reduction in viral replication; assay type: functional, organism-based; conditions: Human betaherpesvirus 5, AD-169, HELF
[19] = system: Human betaherpesvirus 5; assay: Antiviral activity against HCMV Davis infected in HELF cells assessed as reduction in viral replication; assay type: functional, organism-based; conditions: Human betaherpesvirus 5, Davis
[20] = Cmax in C57BL6 mouse at 0.5 mg/kg, INH measured for 0.25 to 24 hrs; assay type: ADME, organism-based; design: time lower 0.25 hrs, dose 0.5 mg/kg, time upper 24 hrs, route inh; conditions: in vivo, inhaled_or_intranasal; procedure, shortened: as §1
[21] = Tmax in C57BL6 mouse at 0.5 mg/kg, INH; assay type: ADME, organism-based; conditions: in vivo, inhaled_or_intranasal; procedure, shortened: as §1
[22] = Tmax in C57BL6 mouse at 1.25 mg/kg, INH; assay type: ADME, organism-based; conditions: in vivo, inhaled_or_intranasal; procedure, shortened: as §1
[23] = AUCt/dose in C57BL6 mouse at 1.25 mg/kg, INH; assay type: ADME, organism-based; conditions: in vivo, inhaled_or_intranasal; procedure, shortened: as §1
[24] = Cmax in C57BL6 mouse at 10 mg/kg, po; assay type: ADME, organism-based; design: dose 10 mg/kg, route po; conditions: in vivo; procedure, shortened: as §1
[25] = Tmax in C57BL6 mouse at 10 mg/kg, po; assay type: ADME, organism-based; conditions: in vivo; procedure, shortened: as §1
[26] = AUCt/dose in C57BL6 mouse at 10 mg/kg, po; assay type: ADME, organism-based; conditions: in vivo; procedure, shortened: as §1
[27] = Cmax in C57BL6 mouse at 25 mg/kg, po; assay type: ADME, organism-based; design: dose 25 mg/kg, route po; conditions: in vivo; procedure, shortened: as §1
[28] = Tmax in C57BL6 mouse at 25 mg/kg, po; assay type: ADME, organism-based; conditions: in vivo; procedure, shortened: as §1
[29] = AUCt/dose in C57BL6 mouse at 25 mg/kg, po; assay type: ADME, organism-based; conditions: in vivo; procedure, shortened: as §1
[30] = Selectivity index, ratio of EC50 for antiviral activity against SARS-CoV-2 RG2674 infected in African green monkey Vero cells to EC50 for antiviral activity against SARS-CoV-2 NVDBB-2220 infected in African green monkey Vero cells; assay type: toxicity

## O=c1[nH]c(=O)n([C@H]2C[C@H](O)[C@@H](CO)O2)cc1/C=C/Br [BRIVUDINE]
[1]
  EC50: 170 nM
[2]
  EC50: 4.53 µM
[3]
  MCC: > 300 µM

## CCC(CC)COC(=O)[C@H](C)N[P@](=O)(OC[C@H]1O[C@@](C#N)(c2ccc3c(N)ncnn23)[C@H](O)[C@@H]1O)Oc1ccccc1
[4]
  EC50: 0.89 µM
[5]
  EC50: 1.3 µM
[6]
  EC50: 200 nM
[7]
  MCC: 80 µM
[8]
  CC50: 70.6 µM

## CC(C)(C)O[C@H]1CN[C@H](C(=O)N[C@@H](Cc2c[nH]cn2)C(=O)N[C@H](C=O)Cc2c[nH]cn2)C1 (H-[Hyp](tBu)-His-His-aldehyde)
[9]
  IC50: > 170 µM
[10]
  Kd: > 85 µM

## Ac-GGVLVQPG-NH2
[4]
  EC50: 17.6 µM

## Nc1nc2c(ncn2COCCO)c(=O)[nH]1 [ACYCLOVIR]
[3]
  MCC: > 444 µM

## CC(C)C[C@@H](C=O)NC(=O)[C@H](Cc1ccccc1)NC(=O)[C@@H]1Cc2ccccc2CN1 (H-[Tic]-Phe-Leu-aldehyde)
[9]
  IC50: > 425 µM
[10]
  Kd: > 213 µM

## CCCCCCCC(=O)NCC(=O)N[C@@H](Cc1ccccc1)C(=O)N[C@H](C=O)Cc1c[nH]cn1 (Octanoyl-Gly-Phe-His-aldehyde)
[9]
  IC50: 2.37 µM
[11]
  Cmax: 325.95 ng/mL
[12]
  AUCt/dose: 188.05 kg·ng·h/mL/mg
[13]
  Ratio EC50: 8
[10]
  Kd: 1.19 µM
[4]
  EC50: 5 µM
[5]
  EC50: 39.9 µM
[6]
  EC50: 5200 nM
[7]
  MCC: ≥ 100 µM
[8]
  CC50: > 100 µM
[14]
  Kd: 425 nM
[15]
  deltaG: -36.8 kJ/mol
[16]
  deltaH: -68.5 kJ/mol
[17]
  -TdeltaS: 31.8 kJ/mol
[18]
  EC50: > 20 µM
[19]
  EC50: > 100 µM
[1]
  EC50: > 100000 nM
[2]
  EC50: > 100 µM
[3]
  MCC: > 100 µM
[20]
  Cmax: 177.97 ng/mL
[21]
  Tmax: 15 min
[22]
  Tmax: 15 min
[23]
  AUCt/dose: 150.62 kg·ng·h/mL/mg
[24]
  Cmax: 22.72 ng/mg
[25]
  Tmax: 45 min
[26]
  AUCt/dose: 3.07 kg·ng·h/mL/mg
[27]
  Cmax: 33.7 ng/mL
[28]
  Tmax: 30 min
[29]
  AUCt/dose: 2 kg·ng·h/mL/mg
[30]
  Ratio EC50: 8
